Compound activity as filed in PubChem.
ERAP1 inh: human ERAP1 aminopeptidase inhibitors, primary screen, biochemical, single point, plate reader; Endoplasmic reticulum aminopeptidase 1 (Homo sapiens), Q9NZ08; recombinant ERAP1, Leu-AMC fluorescence, 60 min; inhibition, % at 10.7 µM; 0.15% of 340,000 active; AID 652197, 2013;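 active means mean replicate inhibition of at least 30%, or all replicates individually reaching that 30% level; inactive means mean below 30% and not every replicate reaching it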;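 further: 0% = neutral control wells and 100% = L-leucinethiol positive control wells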
Target sequence (Q9NZ08 whole entry, looked up): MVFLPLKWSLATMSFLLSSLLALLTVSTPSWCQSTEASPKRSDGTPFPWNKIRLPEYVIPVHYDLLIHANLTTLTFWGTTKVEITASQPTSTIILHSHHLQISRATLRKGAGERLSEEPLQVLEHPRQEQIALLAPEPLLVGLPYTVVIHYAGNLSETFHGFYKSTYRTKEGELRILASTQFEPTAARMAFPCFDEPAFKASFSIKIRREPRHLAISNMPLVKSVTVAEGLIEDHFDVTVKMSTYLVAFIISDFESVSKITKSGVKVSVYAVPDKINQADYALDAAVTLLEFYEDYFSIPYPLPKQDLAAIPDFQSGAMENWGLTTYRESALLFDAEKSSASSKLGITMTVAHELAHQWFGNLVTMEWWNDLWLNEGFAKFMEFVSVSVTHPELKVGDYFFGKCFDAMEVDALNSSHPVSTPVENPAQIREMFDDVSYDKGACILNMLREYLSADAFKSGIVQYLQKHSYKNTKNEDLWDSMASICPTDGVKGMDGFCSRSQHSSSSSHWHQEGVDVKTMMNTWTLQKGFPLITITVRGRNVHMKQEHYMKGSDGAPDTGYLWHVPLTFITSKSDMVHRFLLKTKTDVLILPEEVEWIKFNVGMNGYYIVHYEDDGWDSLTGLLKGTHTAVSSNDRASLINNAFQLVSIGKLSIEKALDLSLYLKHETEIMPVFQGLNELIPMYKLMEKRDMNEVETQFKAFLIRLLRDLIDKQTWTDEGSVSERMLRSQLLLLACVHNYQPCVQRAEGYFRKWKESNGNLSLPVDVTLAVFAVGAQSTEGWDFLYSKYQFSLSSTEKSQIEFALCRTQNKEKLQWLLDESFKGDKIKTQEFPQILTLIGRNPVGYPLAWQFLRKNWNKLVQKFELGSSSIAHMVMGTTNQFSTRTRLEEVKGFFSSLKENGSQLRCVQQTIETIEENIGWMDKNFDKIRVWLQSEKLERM
FGF22 binding: binders of human FGF22 protein, primary screen, FGF22 synaptogenesis inhibitor project, biophysical, thermal shift, single point | AID 651658, 2012 | recombinant FGF22 thermal shift, SYPRO orange fluorescence; percent of sucrose octasulfate shift, DMSO zero | Fibroblast growth factor 22 (Homo sapiens), Q9HCT0 | 1.5% of 340,000 active | activity (Tm shift, normalised), % at 9.99 µM;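 active means mean Tm shift, scaled 0 neutral to 100 positive control, at about 1.3% or above, every replicate too, limit read from the data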
FN deposit inh: inhibitors of fibronectin matrix deposition, primary screen, AH1F cells, Alexa488-fibronectin fluorescence, plate reader. AH1F fibroblasts, overnight. inhibition, % at 12.6 µM. 0.086% of 350,000 active;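 active means mean inhibition across replicates of 30% or more, regardless of how many single replicates reach that level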;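 further: positive control wells lacked labelled fibronectin entirely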
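Material: AH1F fibroblasts assembling fluorescent fibronectin matrix; amount: 10000 AH1F cells/well; medium: DMEM, 2% serum; reagent: Alexa488-fibronectin, 24 nM final in well; dosing: single compound dose, delivered by pin transfer; incubation: 1 h adhesion, overnight exposure; detection: fluorescence after three HBSS washes, excitation 485 nm, emission 525 nm; measure: fibronectin deposition inhibition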
SIRT5 inh: SIRT5 desuccinylase inhibitors, primary screen, biochemical, fluorescence imaging, single point, set 5; NAD-dependent protein deacylase sirtuin-5, mitochondrial (Homo sapiens), Q9NXA8; Purified SirT5, succinyl-peptide AMC, trypsin-coupled fluorescence; inhibition, % at 15 µM; 1.1% of 330,000 active; AID 652115, 2013; in the data active means inhibition above about 15%
PGC1a acetyl inh: inhibitors of PGC1a acetylation signal, primary screen, cell-based, U2OS, AlphaScreen, inhibitor mode. AlphaScreen anti-acetyl-lysine; with virally co-expressed GCN5 acetyltransferase. inhibition, % at 15.6 µM. 0.17% of 350,000 active. AID 651687, 2012;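 active means every replicate shows inhibition of at least 40%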;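 further: 0% = neutral control wells and 100% = positive control wells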
The depositor's hits bear a star; x = no result given. Most compounds without a hit are left out; they make up all but 2.2% or so of the library.

SMILES	ERAP1 inh	FGF22 binding	FN deposit inh	SIRT5 inh	PGC1a acetyl inh
Cc1cccc(S(=O)(=O)N[C@H]2CC[C@H](CCNS(=O)(=O)c3ccccc3F)O[C@@H]2CO)c1	-3.0	-0.7	6.3	9.5	-10.0
O=C(CN1C(=O)C2C3CC(C(Br)C3Br)C2C1=O)OCC(=O)c1cccc([N+](=O)[O-])c1 (stereo not given)	5.0	0.2	-3.2	-6.6	75.8*
C#CCN(C[C@@H]1[C@@H](OC(=O)NCc2ccco2)[C@@H](OC(=O)NCc2ccco2)Cn2c(=O)ccc(=O)n21)S(=O)(=O)c1ccc(C)cc1	-1.4	0.0	6.5	-3.2	-23.3
CC(OC(=O)c1ccncc1)C(=O)Nc1cccc([N+](=O)[O-])c1 (stereo not given)	-0.7	43.2*	1.9	-0.7	7.2
C[C@H](CO)N1C[C@H](C)[C@@H](CN(C)Cc2ccccc2F)Oc2cc(C3=CCCCC3)ccc2S1(=O)=O	-0.5	0.0	x	12.4	-13.8
COC(=O)c1ccccc1-c1ccc(/C=N/NC(N)=O)o1	x	2.9*	4.2	2.3	-1.6
CCCN(C)C[C@H]1Oc2cc(C#CC3CCCCC3)ccc2S(=O)(=O)N([C@@H](C)CO)C[C@H]1C	x	x	x	x	-20.0
C[C@H](CO)N1C[C@H](C)[C@H](CN(C)S(=O)(=O)c2ccc(Cl)cc2)Oc2c(NC(=O)c3nc4ccccc4s3)cccc2C1=O	-2.5	0.4	6.7	2.6	14.3
Cc1ccc(CNC(=O)C2CCCN(c3nc4ccccc4o3)C2)cc1 (stereo not given)	0.1	0.2	0.7	x	7.6
CC(C)CC#Cc1ccc2c(c1)O[C@@H](CN(C)C(=O)c1ccccc1F)[C@H](C)CN([C@@H](C)CO)S2(=O)=O	0.5	-0.6	x	7.4	5.1
Cc1ccc(CN2C(=O)CCC2C(=O)NCCN2CCN(c3cccc(Cl)c3)CC2)cc1 (stereo not given)	30.6*	-0.1	6.2	-1.4	8.4
CCC(=O)N(C)C[C@@H]1Oc2ncc(-c3ccc(F)cc3)cc2C(=O)N([C@@H](C)CO)C[C@@H]1C	1.9	0.0	-12.0	24.0*	5.4
Cn1cnc(S(=O)(=O)N2CC[C@@H]3[C@@H](CO)Nc4ccc(-c5ccccc5)cc4[C@@H]32)c1	0.6	-0.2	-0.5	0.3	-17.7
O=C(Nc1ccc(F)cc1)c1nc[nH]c1C(=O)O	0.2	0.5	-1.2	-6.1	5.6
C[C@@H]1CCCCO[C@@H](CN(C)S(=O)(=O)c2ccc(Cl)cc2)[C@H](C)CN([C@@H](C)CO)C(=O)c2cc(NC(=O)NC3CCCCC3)ccc2O1	0.3	x	x	6.9	5.3
C=CC#CC1(O)CC(C)[N+](C)(C)CC1C (stereo not given)	105.9*	0.1	x	x	x
C[n+]1cccc(C(=O)N/N=C/c2ccc3c(c2)OCO3)c1	45.6*	0.6	2.3	10.6	1.7
COC(=O)[C@@H]1[C@@H](CO)[C@@H]2Cn3c(ccc(C4=CCCCC4)c3=O)[C@@H]2N1C(=O)C1CCCC1	3.4	-0.2	-3.4	0.2	x
O=C(O)CSC1CC(=O)N(c2ccc(F)cc2)C1=O (stereo not given)	-2.3	-0.1	4.7	0.1	-6.2
Cn1cc([N+](=O)[O-])c(C(=O)Nc2cc(Oc3ccccc3)cc([N+](=O)[O-])c2)n1	-2.1	0.3	40.4*	-2.4	x
C#CCN(C[C@@H]1[C@@H](OC(=O)NCC2CCCCC2)[C@@H](OC(=O)NCC2CCCCC2)Cn2c(=O)ccc(=O)n21)S(=O)(=O)c1ccc(C)cc1	2.7	-0.1	-21.0	0.2	91.4*
O=c1c2cc(-c3ccccc3)sc2nc2n1CCC2	-3.4	44.1*	3.8	-5.1	x
C#CC(=O)N(c1cccc(OC)c1)C(C(=O)NC1CCCC1)c1cccs1 (stereo not given)	-3.0	0.1	x	3.6	93.0*
CC(C)(C)c1csc(N/N=C/c2cccnc2)n1	3.0	43.8*	-6.6	2.8	3.2
CN(C)C(=O)[C@@H]1[C@@H](CO)[C@@H]2Cn3c(ccc(-c4cccc(F)c4)c3=O)[C@@H]2N1C(=O)c1cnccn1	0.8	-0.1	x	4.2	x
COc1cc(/C=C/C(=O)O)cc(S(=O)(=O)Nc2cc(Cl)c(Cl)cc2Cl)c1OC	-3.9	x	3.5	17.3*	13.1
Cc1ccccc1-c1ccc2c(c1)O[C@@H](CN(C)C(=O)C1CC1)[C@H](C)CN([C@H](C)CO)S2(=O)=O	-0.2	0.1	-2.8	-1.5	2.8
CN(Cc1ccccc1)C(=O)c1ccc(NC(=O)Cc2cccc(NC(=O)C3CCN(C(=O)C4CCCCC4)CC3)c2)cc1	0.4	0.8	-5.2	16.1*	-4.9
